{
  "source": "ChEMBL document CHEMBL3352113",
  "about": "“Cytoprotective pyridinol antioxidants as potential therapeutic agents for neurodegenerative and mitochondrial diseases” (Bioorg Med Chem, 2014)",
  "key": {"[1]": {"system": "Lymphocyte", "experiment": "Inhibition of ROS generation in diethyl maleate-treated human lymphocytes obtained from FRDA patient compound pretreated for 16 hrs using DCFH-DA by FACS analysis", "format": "functional, cell-based", "summary_of_the_method": "(§1)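 FRDA lymphocytes pretreated with compounds at 100, 250 and 500 nM for 16 h, then given DEM for 80 min to raise ROS. Stained with DCFH-DA for 15 min, then DCF fluorescence read by flow cytometry. Reported as % ROS scavenging; mean ± SEM of three experiments run in duplicate.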"}, "[2]": {"system": "Lymphocyte", "experiment": "Cytoprotective activity in human lymphocytes obtained from Leigh's syndrome patient assessed as viable cells at 0.1 uM after 16 hrs by trypan blue exclusion assay", "format": "functional", "conditions": "read-out: Activity", "summary_of_the_method": "(§2)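 Lymphocytes from FRDA or Leigh's syndrome patients, grown in RPMI-1640 with 15% fetal calf serum and 2 mM glutamine, kept in log phase. Test agents at 0.1, 0.5 and 2.5 µM; diethyl maleate (DEM) added to deplete glutathione and induce oxidative stress. Viability expressed relative to untreated cells (100%). Values are mean ± SD/SEM as tabulated.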"}, "[3]": {"system": "Lymphocyte", "experiment": "Inhibition of oxidative stress-induced mitochondrial membrane depolarization in diethyl maleate-treated human lymphocytes obtained from FRDA patient assessed as cells with intact mitochondrial membrane potential at 250 nM pretreated for 16 hrs using TMRM by FACS analysis (reference value: 95%)", "format": "functional", "design": "scale not given: the % may be the effect or the level left"}, "[4]": {"system": "Lymphocyte", "experiment": "Inhibition of lipid peroxidation in diethyl maleate-treated human lymphocytes obtained from FRDA patient at 100 to 250 nM after 16 hrs using C11-BODIPY581/591 by FACS analysis", "format": "functional, cell-based", "summary_of_the_method": "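FRDA lymphocytes depleted of glutathione with DEM, probed with C11-BODIPY581/591. Green (oxidized) fluorescence read by flow cytometry at 490/510 nm. Median mean fluorescence taken relative to untreated control and converted to % lipid peroxidation scavenging; mean ± SEM, n = 3.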"}, "[5]": {"system": "Lymphocyte", "experiment": "Inhibition of oxidative stress-induced mitochondrial membrane depolarization in diethyl maleate-treated human lymphocytes obtained from FRDA patient assessed as cells with intact mitochondrial membrane potential at 100 nM pretreated for 16 hrs using TMRM by FACS analysis (reference value: 95%)", "format": "functional", "design": "scale not given: the % may be the effect or the level left"}, "[6]": {"system": "Lymphocyte", "experiment": "Increase in ATP production in CoQ10-deficient lymphocytes (unknown origin) assessed as cellular ATP level at 5 uM after 48 hrs using luciferin-luciferase reaction by bioluminescence assay relative to control", "format": "functional", "summary_of_the_method": "(§3)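 CoQ10-deficient lymphocyte line GM17932 grown in glucose-free RPMI 1640 with 25 mM galactose, 2 mM glutamine and 10% dialyzed FBS, forcing oxidative phosphorylation. Incubated with compounds at 5, 10 or 25 µM for 48 h. Total intracellular ATP measured by luciferin–luciferase reaction, expressed as % of untreated control.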"}, "[7]": {"system": "Lymphocyte", "experiment": "Cytoprotective activity in human lymphocytes obtained from FRDA patient assessed as viable cells at 0.1 uM after 16 hrs by trypan blue exclusion assay", "format": "functional", "conditions": "read-out: Activity", "summary_of_the_method": "as §2"}, "[8]": {"system": "Lymphocyte", "experiment": "Cytoprotective activity in human lymphocytes obtained from Leigh's syndrome patient assessed as viable cells at 2.5 uM after 16 hrs by trypan blue exclusion assay", "format": "functional", "conditions": "read-out: Activity", "summary_of_the_method": "as §2"}, "[9]": {"experiment": "Metabolic stability in bovine liver microsomes at 25 uM after 30 mins by reverse phase HPLC analysis", "format": "ADME, Bos taurus", "conditions": "cattle, read-out: Stability", "summary_of_the_method": "(§4)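 Compounds incubated 30 min with activated bovine liver microsomes. Remaining parent compound quantified by reversed-phase HPLC and expressed as % recovered; mean ± SD.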"}, "[10]": {"system": "Lymphocyte", "experiment": "Cytoprotective activity in human lymphocytes obtained from FRDA patient assessed as viable cells after 16 hrs by trypan blue exclusion assay", "format": "functional, cell-based", "summary_of_the_method": "as §2"}, "[11]": {"system": "Lymphocyte", "experiment": "Inhibition of oxidative stress-induced mitochondrial membrane depolarization in diethyl maleate-treated human lymphocytes obtained from FRDA patient assessed as cells with intact mitochondrial membrane potential pretreated for 16 hrs using TMRM by FACS analysis", "format": "functional, cell-based"}, "[12]": {"organism": "Bos taurus", "experiment": "Inhibition of bovine heart mitochondrial NADH oxidase complex I/III/IV assessed as remaining activity at 10 uM by spectrophotometry relative to untreated control"}, "[13]": {"system": "Lymphocyte", "experiment": "Increase in ATP production in CoQ10-deficient lymphocytes (unknown origin) assessed as cellular ATP level at 25 uM after 48 hrs using luciferin-luciferase reaction by bioluminescence assay relative to control", "format": "functional", "summary_of_the_method": "as §3"}, "[14]": {"system": "Lymphocyte", "experiment": "Cytoprotective activity in human lymphocytes obtained from Leigh's syndrome patient assessed as viable cells at 0.5 uM after 16 hrs by trypan blue exclusion assay", "format": "functional", "conditions": "read-out: Activity", "summary_of_the_method": "as §2"}, "[15]": {"experiment": "Drug metabolism in bovine liver microsomes at 25 uM after 30 mins by reverse phase HPLC analysis", "format": "ADME, Bos taurus", "conditions": "cattle, read-out: Drug metabolism", "summary_of_the_method": "as §4"}, "[16]": {"organism": "Bos taurus", "experiment": "Inhibition of bovine heart mitochondrial NADH oxidase complex I/III/IV assessed as remaining activity by spectrophotometry relative to untreated control"}, "[17]": {"system": "Lymphocyte", "experiment": "Inhibition of ROS generation in diethyl maleate-treated human lymphocytes obtained from FRDA patient compound pretreated at 100 to 500 nM for 16 hrs using DCFH-DA by FACS analysis", "format": "functional, cell-based", "summary_of_the_method": "as §1"}, "[18]": {"system": "Lymphocyte", "experiment": "Cytoprotective activity in human lymphocytes obtained from Leigh's syndrome patient assessed as viable cells after 16 hrs by trypan blue exclusion assay", "format": "functional, cell-based", "summary_of_the_method": "as §2"}, "[19]": {"organism": "Bos taurus", "experiment": "Inhibition of bovine heart mitochondrial NADH oxidase complex I/III/IV assessed as remaining activity at 5 uM by spectrophotometry relative to untreated control"}, "[20]": {"organism": "Bos taurus", "experiment": "Inhibition of bovine heart mitochondrial NADH oxidase complex I/III/IV assessed as remaining activity at 1 uM by spectrophotometry relative to untreated control"}, "[21]": {"system": "Lymphocyte", "experiment": "Cytoprotective activity in human lymphocytes obtained from FRDA patient assessed as viable cells at 2.5 uM after 16 hrs by trypan blue exclusion assay", "format": "functional", "conditions": "read-out: Activity", "summary_of_the_method": "as §2"}, "[22]": {"system": "Lymphocyte", "experiment": "Increase in ATP production in CoQ10-deficient lymphocytes (unknown origin) assessed as cellular ATP level at 10 uM after 48 hrs using luciferin-luciferase reaction by bioluminescence assay relative to control", "format": "functional", "summary_of_the_method": "as §3"}, "[23]": {"system": "Lymphocyte", "experiment": "Inhibition of oxidative stress-induced mitochondrial membrane depolarization in diethyl maleate-treated human lymphocytes obtained from FRDA patient assessed as cells with intact mitochondrial membrane potential at 500 nM pretreated for 16 hrs using TMRM by FACS analysis (reference value: 95%)", "format": "functional", "design": "scale not given: the % may be the effect or the level left"}, "[24]": {"system": "Lymphocyte", "experiment": "Cytoprotective activity in human lymphocytes obtained from FRDA patient assessed as viable cells at 0.5 uM after 16 hrs by trypan blue exclusion assay", "format": "functional", "conditions": "read-out: Activity", "summary_of_the_method": "as §2"}},
  "note": "The source made the active and inactive calls. No cut-off for these calls is given here.",
  "data": [
    {"smiles": "CCCCCCCCCCCCCCCCc1nc(N(C)C)c(C)c(C)c1O", "values": [
      {"measurement": "inhibition", "setting": "[1]", "value": "Dose-dependent effect"},
      {"measurement": "viability at 0.1 µM", "setting": "[2]", "value": 29, "unit": "%"},
      {"measurement": "Activity", "setting": "[3]", "value": 84, "unit": "%"},
      {"measurement": "inhibition", "setting": "[4]", "value": "Active"},
      {"measurement": "Activity", "setting": "[5]", "value": 67, "unit": "%"},
      {"measurement": "Activity", "setting": "[6]", "value": 100, "unit": "%"},
      {"measurement": "viability at 0.1 µM", "setting": "[7]", "value": 80, "unit": "%"},
      {"measurement": "viability at 2.5 µM", "setting": "[8]", "value": 83, "unit": "%"},
      {"measurement": "remaining at 0.5 h, 25 µM", "setting": "[9]", "value": 70, "unit": "%"},
      {"measurement": "Activity", "setting": "[10]", "value": "Dose-dependent effect"},
      {"measurement": "inhibition", "setting": "[11]", "value": "Dose-dependent effect"},
      {"measurement": "Activity", "setting": "[12]", "value": 92, "unit": "%"},
      {"measurement": "Activity", "setting": "[13]", "value": 41, "unit": "%"},
      {"measurement": "viability at 0.5 µM", "setting": "[14]", "value": 78, "unit": "%"},
      {"measurement": "metabolised at 0.5 h, 25 µM", "setting": "[15]", "value": 20, "unit": "%"},
      {"measurement": "inhibition", "setting": "[16]", "value": "Dose-dependent effect"},
      {"measurement": "inhibition", "setting": "[17]", "value": "Active"},
      {"measurement": "Activity", "setting": "[18]", "value": "Dose-dependent effect"},
      {"measurement": "Activity", "setting": "[19]", "value": 95, "unit": "%"},
      {"measurement": "Activity", "setting": "[20]", "value": 98, "unit": "%"},
      {"measurement": "viability at 2.5 µM", "setting": "[21]", "value": 92, "unit": "%"},
      {"measurement": "Activity", "setting": "[22]", "value": 79, "unit": "%"},
      {"measurement": "Activity", "setting": "[23]", "value": 92, "unit": "%"},
      {"measurement": "viability at 0.5 µM", "setting": "[24]", "value": 91, "unit": "%"}
    ]}
  ]
}
